Screening results deposited in PubChem by several laboratories.
In the library only some 0.81% were active in any assay of this set; here they are far more common.
sdo1 growth – sdo1-depleted yeast growth rescue; S. cerevisiae sdo1-depleted JHY4D growth rescue, OD600 30 h; stronger effect = higher value; pdr5 snq2 efflux-pump mutant strain; z-score at 10 µM; 140,000 tested, 0.21% active;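 active = z-score above 3 at both the 24 hr and the 30 hr optical density reads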;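 note: z-score against mean and SD of all compound wells on the same plate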
TNF necrop inh – inhibitors of TNF-alpha induced necroptosis in Jurkat FADD-/- cells | 220,000 tested, 0.068% active | Jurkat FADD-/- TNF necroptosis rescue, ATP luminescence, 24 h; 0 = TNF only, 100 = no-TNF cells | activation (protection from cell death), % at 10 µM;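 active = activation, meaning protection from cell death, of at least 50% relative to plate controls; inactive = activation below 50%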;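 note: necroptosis triggered by 40 ng/mL TNF-alpha added together with compound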
TNAP act hi DEA – TNAP (human) activation, high acceptor | purified TNAP, CDP-star luminescence, 1 M DEA, 30 min; stronger effect = higher value; 0 = EDTA background, 1 = DMSO-only activity | 200,000 tested, under 10 active | P05186 | activation factor at 20 µM;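 active = activation factor at least 2 at 20 µM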
Target sequence (P05186 whole entry, looked up): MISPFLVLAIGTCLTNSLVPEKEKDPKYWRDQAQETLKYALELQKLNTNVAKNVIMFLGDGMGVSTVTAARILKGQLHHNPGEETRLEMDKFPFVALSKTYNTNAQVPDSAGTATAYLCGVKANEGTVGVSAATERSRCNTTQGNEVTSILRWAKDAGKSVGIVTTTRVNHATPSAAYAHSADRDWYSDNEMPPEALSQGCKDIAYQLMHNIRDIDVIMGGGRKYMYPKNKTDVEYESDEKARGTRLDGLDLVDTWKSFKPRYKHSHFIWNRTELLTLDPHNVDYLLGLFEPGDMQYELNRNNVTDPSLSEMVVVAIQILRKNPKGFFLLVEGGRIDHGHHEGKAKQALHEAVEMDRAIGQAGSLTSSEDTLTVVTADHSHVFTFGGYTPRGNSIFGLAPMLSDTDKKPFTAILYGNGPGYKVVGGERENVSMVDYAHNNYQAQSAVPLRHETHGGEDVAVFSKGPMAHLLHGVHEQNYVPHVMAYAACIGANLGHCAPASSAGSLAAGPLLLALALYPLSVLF
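system = human TNAP | amount = enzyme diluted 1/800 final | reagent = 100 µM CDP-star substrate | signal = luminescent substrate turnover signal | dosing = one dose, 20 µM | benchmarks = EDTA negative control, DMSO positive control | measure = activation factor | timing = 30 min reaction, room temperature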
TNAP inh no acc – TNAP (human) inhibition, acceptor-free conditions. P05186. purified TNAP, CDP-star luminescence, 30 min. inhibition, % at 20 µM. 200,000 tested, 0.26% active. AID 1012;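 active = tissue-nonspecific alkaline phosphatase inhibition above about 50% at 20 µM in the single-dose screen, limit read from the data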;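 note: 0% = DMSO negative control and 100% = EDTA positive control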
zVAD death inh – L929 zVAD cell death inhibition. L929 zVAD necroptosis rescue, ATP luminescence, 24 h; with zVAD 60 µM. viability rescue, % at 10 µM. 220,000 tested, 0.38% active;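 active = activation, scaled between plate controls, above about 75%, limit read from the data; inactive = activation under that limit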;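 note: 0% = zVAD with DMSO and 100% = DMSO alone without zVAD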
TNAP inh hiacc – blocks human TNAP under high phosphate acceptor concentration; P05186; purified TNAP, CDP-star luminescence, 1 M DEA; inhibition, % at 20 µM; 200,000 tested, 0.03% active; AID 1135;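 active = over 50% inhibition of tissue-nonspecific alkaline phosphatase at 20 µM in the single-dose screen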;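 note: plate controls were DMSO wells for no effect and EDTA-quenched wells as full inhibition for full effect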
Active calls of the source: *.

Screening Cc1ccc(C(=O)/C=C/c2cn(CC(O)CN3CCOCC3)c3ccccc23)cc1 (stereo unspecified) returned sdo1 growth -0.92, TNF necrop inh 4, TNAP act hi DEA 0.9, TNAP inh no acc -10, zVAD death inh 77* and TNAP inh hiacc 7.
Cc1cc(NC(=O)CSc2nnc(-c3ccccc3)c(-c3ccccc3)n2)no1 was read as TNF necrop inh -9, TNAP act hi DEA 1, TNAP inh no acc -4, zVAD death inh 0 and TNAP inh hiacc 0.
N=C1C(c2ccccc2)=C(O)CN1NC(=O)c1ccc(Cl)cc1 was read as TNF necrop inh 0, TNAP act hi DEA 1, TNAP inh no acc -17, zVAD death inh 3 and TNAP inh hiacc -3.
Screening COc1ccc(-c2nc(N=Nc3ccc(O)cc3)n[nH]2)cc1 returned sdo1 growth 1.3, TNF necrop inh 2, TNAP act hi DEA 0.7, TNAP inh no acc 74*, zVAD death inh 16 and TNAP inh hiacc 29.
CN(C(=O)COc1ccccc1C(=O)NCCc1ccccc1)c1ccccc1 was read as sdo1 growth -1.7, TNF necrop inh 2, TNAP act hi DEA 1, TNAP inh no acc -13, zVAD death inh 0 and TNAP inh hiacc 2.
`O=C(CSc1nnc(CNc2ccc(F)cc2)n1Cc1ccccc1)N1CCOCC1` gave sdo1 growth -0.01, TNF necrop inh 0, TNAP act hi DEA 1, TNAP inh no acc 8, zVAD death inh 0 and TNAP inh hiacc -4.
O=C(COc1cccc(NC(=O)c2cccc([N+](=O)[O-])c2)c1)c1ccc(Br)cc1 was read as sdo1 growth -1.1, TNF necrop inh -10, TNAP act hi DEA 1, TNAP inh no acc -1, zVAD death inh 0 and TNAP inh hiacc 3.
Nc1n[nH]c(-c2ccccc2[N+](=O)[O-])n1 was read as sdo1 growth 0.65, TNF necrop inh 0, TNAP act hi DEA 1, TNAP inh no acc 86*, zVAD death inh 0 and TNAP inh hiacc 2.
CCCCc1nc(SCC(=O)Nc2ncccn2)n[nH]1 was read as sdo1 growth -0.16, TNF necrop inh -2, TNAP act hi DEA 1, TNAP inh no acc 58*, zVAD death inh 0 and TNAP inh hiacc 1.
Screening COc1cc(C(C)=O)ccc1COc1ccc(C(=O)O)cc1OC returned TNF necrop inh 1 and zVAD death inh 1.
`O=C(CSc1nc(-c2ccccc2)nn1C(=O)c1ccccc1)Nc1cccc([N+](=O)[O-])c1` gave sdo1 growth 0.45, TNF necrop inh -6, TNAP act hi DEA 1, TNAP inh no acc 54*, zVAD death inh 1 and TNAP inh hiacc 1.
`Cc1ccc(Nc2nc(N)nc(CCl)n2)c(C)c1` gave TNF necrop inh -26 and zVAD death inh -1.
`Cc1ccc2[nH]c(=O)c(-c3noc(CC(C)C)n3)cc2c1` gave TNF necrop inh -1 and zVAD death inh 0.
`COc1ccc2ccccc2c1/C=N/NC(=O)c1sc(N)c(C#N)c1C` gave sdo1 growth 0.83, TNF necrop inh 3, TNAP act hi DEA 1, TNAP inh no acc -14, zVAD death inh 1 and TNAP inh hiacc -2.
Screening O=C(NCc1ccccn1)C1CCCCC1 returned TNF necrop inh 3, TNAP act hi DEA 1, TNAP inh no acc -6, zVAD death inh 0 and TNAP inh hiacc 1.
For COc1ccc2c(c1)O[C@H](c1ccc3c(c1)OCO3)[C@@H](O)C2=O the results were sdo1 growth 0.17, TNF necrop inh 2, TNAP act hi DEA 1, TNAP inh no acc -14, zVAD death inh 79* and TNAP inh hiacc -3.
`Cc1noc(NS(=O)(=O)c2ccc(NC(=O)CSc3n[nH]c(-c4ccccc4)n3)cc2)c1C` gave sdo1 growth 0.25, TNF necrop inh -1, TNAP act hi DEA 0.9, TNAP inh no acc 60*, zVAD death inh 0 and TNAP inh hiacc 8.
Cc1[nH]n(-c2cccc3ccccc23)c(=O)c1/C=N/NC(=O)c1cccc([N+](=O)[O-])c1 was read as sdo1 growth -1.2, TNF necrop inh 1, TNAP act hi DEA 0.9, TNAP inh no acc 51*, zVAD death inh 20 and TNAP inh hiacc 12.
O=C(O)C1CC=CCC1C(=O)NCc1ccc2c(c1)OCO2 (stereo unspecified) was read as sdo1 growth 0.06, TNF necrop inh 0, TNAP act hi DEA 1, TNAP inh no acc -6, zVAD death inh 1 and TNAP inh hiacc -1.
For CN1CCN(c2ccccc2/C=N/NC(=O)c2cccnc2)CC1 the results were TNF necrop inh 1 and zVAD death inh -1.
Screening COc1ccc(-c2cnnc(N/N=C/c3ccc(O)c(O)c3)n2)cc1 returned sdo1 growth 0.89, TNF necrop inh -3, TNAP act hi DEA 0.6, TNAP inh no acc 56*, zVAD death inh 73 and TNAP inh hiacc 36.
CCCc1n[nH]c2c1C(=O)C(C(=O)OC)C(C)(C)C2 (stereo unspecified) was read as sdo1 growth 1.6, TNF necrop inh 2, TNAP act hi DEA 1, TNAP inh no acc 61*, zVAD death inh 6 and TNAP inh hiacc 3.
Screening COc1cc(OC)cc(C(=O)NCCN2CCOCC2)c1 returned sdo1 growth 1.7, TNF necrop inh -1, TNAP act hi DEA 1, TNAP inh no acc -11, zVAD death inh 0 and TNAP inh hiacc -1.
For CCc1ccccc1NC(=O)CN(C)C(=O)CSc1nc2cc(Cl)ccc2s1 the results were sdo1 growth -0.1, TNF necrop inh 1, TNAP act hi DEA 1.1, TNAP inh no acc 3, zVAD death inh 1 and TNAP inh hiacc -7.
Screening O=C(c1n[nH]c2c1CCCC2)n1ccnc1 returned sdo1 growth 1.6, TNF necrop inh 2, TNAP act hi DEA 1, TNAP inh no acc 70*, zVAD death inh 7 and TNAP inh hiacc -2.
For CCn1c(O)c(C=NCc2ccccc2)sc1=S the results were TNF necrop inh 68* and zVAD death inh -1.
Cc1cc([N+](=O)[O-])nn1Cc1ccccc1F was read as sdo1 growth -0.07, TNF necrop inh 95*, TNAP act hi DEA 1.1, TNAP inh no acc -2, zVAD death inh 91* and TNAP inh hiacc -5.
For CCCOc1ccc(N2C(=O)C/C(=C\c3ccccc3)C2=O)cc1 the results were TNF necrop inh 1 and zVAD death inh 1.
For O=C(N/N=C/c1cccc(OC(=O)N2CCOCC2)c1)c1cccs1 the results were sdo1 growth 1.4, TNF necrop inh 1, TNAP act hi DEA 1, TNAP inh no acc -1, zVAD death inh 0 and TNAP inh hiacc -1.
For Oc1cc2c(cc1O)C1c3ccc(O)c(O)c3OCC1(O)C2 (stereo unspecified) the results were TNF necrop inh -3, TNAP act hi DEA 0.7, TNAP inh no acc 87*, zVAD death inh 0 and TNAP inh hiacc 34.
